Data as given in ChEMBL document CHEMBL5260806, “Hydrogen peroxide activated quinone methide precursors with enhanced DNA cross-linking capability and cytotoxicity towards cancer cells” (Eur J Med Chem, 2017).

Legend:
A549 [1] = experiment: Anticancer activity against human A549 cells assessed as cell growth inhibition at 10 uM incubated for 48 hrs by sulforhodamine B assay; assay type: functional; conditions: read-out: GI
Procedure, shortened: (§1)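 NCI-60 screen: cell lines grown in RPMI 1640 with 5% FBS and 2 mM L-glutamine, plated in 96-well plates at 5,000–40,000 cells/well depending on doubling time. Each line has one single-dose arm at 10 µM and one dose-response arm giving GI50.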

SF-539 = experiment: Anticancer activity against human SF-539 cells assessed as cell growth inhibition at 10 uM incubated for 48 hrs by sulforhodamine B assay; assay type: functional; conditions: read-out: GI
Procedure, shortened: (§2)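 NCI DTP 60-cell-line screen run at National Cancer Institute. Cells grown in RPMI 1640 with 5% fetal bovine serum and 2 mM L-glutamine, seeded at 5,000–40,000 cells/well depending on doubling time. Single-dose screen at 10 µM gives growth percentage; dose-response series gives GI50.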

SN12C = experiment: Anticancer activity against human SN12C cells assessed inhibition of cell growth after 48 hrs by CellTiter-Glo luminescent assay; assay type: functional, cell-based
Procedure, shortened: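 Renal lines grown in RPMI 1640 with 5% FBS and 2 mM L-glutamine, seeded into 384-well plates at 5,000–10,000 cells/well, held 2–3 h at 37 °C, 5% CO2. DMSO stocks (20 mM) serially halved ten times and added at 1:100. Cells exposed 48 h at 37 °C; CellTiter-Glo added, 10 min at room temperature, luminescence read.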

UACC-62 = experiment: Anticancer activity against human UACC-62 cells assessed as cell growth inhibition incubated for 48 hrs by sulforhodamine B assay; assay type: functional
BT-549 [2] = experiment: Anticancer activity against human BT-549 cells assessed as cell growth inhibition incubated for 48 hrs by sulforhodamine B assay; assay type: functional; procedure, shortened: as §1
HCC 2998 = experiment: Anticancer activity against human HCC 2998 cells assessed as cell growth inhibition incubated for 48 hrs by sulforhodamine B assay; assay type: functional; procedure, shortened: as §1
A549 [3] = experiment: Anticancer activity against human A549 cells assessed as cell growth inhibition incubated for 48 hrs by sulforhodamine B assay; assay type: functional; procedure, shortened: as §1
PC-3 [4] = experiment: Anticancer activity against human PC-3 cells assessed as cell growth inhibition incubated for 48 hrs by sulforhodamine B assay; assay type: functional; procedure, shortened: as §2
SNB-19 [5] = experiment: Anticancer activity against human SNB-19 cells assessed as cell growth inhibition at 10 uM incubated for 48 hrs by sulforhodamine B assay; assay type: functional; conditions: read-out: GI
OVCAR-4 = experiment: Anticancer activity against human OVCAR-4 cells assessed as cell growth inhibition at 10 uM incubated for 48 hrs by sulforhodamine B assay; assay type: functional; conditions: read-out: GI; procedure, shortened: as §2
RPMI-8226 = experiment: Anticancer activity against human RPMI-8226 cells assessed as cell growth inhibition at 10 uM incubated for 48 hrs by sulforhodamine B assay; assay type: functional; conditions: read-out: GI; procedure, shortened: as §2
786-0 [6] = experiment: Anticancer activity against human 786-0 cells assessed as cell growth inhibition at 10 uM incubated for 48 hrs by sulforhodamine B assay; assay type: functional; conditions: read-out: GI; procedure, shortened: as §1
SK-MEL-28 = experiment: Anticancer activity against human SK-MEL-28 cells assessed as cell growth inhibition at 10 uM incubated for 48 hrs by sulforhodamine B assay; assay type: functional; conditions: read-out: GI; procedure, shortened: as §2
BT-549 [7] = experiment: Anticancer activity against human BT-549 cells assessed as cell growth inhibition at 10 uM incubated for 48 hrs by sulforhodamine B assay; assay type: functional; conditions: read-out: GI; procedure, shortened: as §1
RXF 393 = experiment: Anticancer activity against human RXF 393 cells assessed as cell growth inhibition incubated for 48 hrs by sulforhodamine B assay; assay type: functional; procedure, shortened: as §2
T47D = experiment: Anticancer activity against human T47D cells assessed as cell growth inhibition incubated for 48 hrs by sulforhodamine B assay; assay type: functional
OVCAR-8 = experiment: Anticancer activity against human OVCAR-8 cells assessed as cell growth inhibition at 10 uM incubated for 48 hrs by sulforhodamine B assay; assay type: functional; conditions: read-out: GI; procedure, shortened: as §2
M14 = experiment: Anticancer activity against human M14 cells assessed as cell growth inhibition at 10 uM incubated for 48 hrs by sulforhodamine B assay; assay type: functional; conditions: read-out: GI; procedure, shortened: as §1
NCI-H522 = experiment: Anticancer activity against human NCI-H522 cells assessed as cell growth inhibition at 10 uM incubated for 48 hrs by sulforhodamine B assay; assay type: functional; conditions: read-out: GI; procedure, shortened: as §2
SNB-19 [8] = experiment: Anticancer activity against human SNB-19 cells assessed as cell growth inhibition incubated for 48 hrs by sulforhodamine B assay; assay type: functional
NCI-H23 = experiment: Anticancer activity against human NCI-H23 cells assessed as cell growth inhibition incubated for 48 hrs by sulforhodamine B assay; assay type: functional; procedure, shortened: as §2
CCRF-CEM = experiment: Anticancer activity against human CCRF-CEM cells assessed as cell growth inhibition at 10 uM incubated for 48 hrs by sulforhodamine B assay; assay type: functional; conditions: read-out: GI; procedure, shortened: as §1
786-0 [9] = experiment: Anticancer activity against human 786-0 cells assessed as cell growth inhibition incubated for 48 hrs by sulforhodamine B assay; assay type: functional; procedure, shortened: as §1
OVCAR-3 = experiment: Anticancer activity against human OVCAR-3 cells assessed as cell growth inhibition at 10 uM incubated for 48 hrs by sulforhodamine B assay; assay type: functional; conditions: read-out: GI; procedure, shortened: as §2
PC-3 [10] = experiment: Anticancer activity against human PC-3 cells assessed as cell growth inhibition at 10 uM incubated for 48 hrs by sulforhodamine B assay; assay type: functional; conditions: read-out: GI; procedure, shortened: as §2

COc1cc(CBr)c(B2OC(C)(C)C(C)(C)O2)c(CBr)c1
inhibition of growth at 10 µM (A549 [1]): < 50%
inhibition of growth at 10 µM (SF-539): < 50%
IC50 (SN12C): 18.6 µM
GI50 (UACC-62): 2000 nM
GI50 (BT-549 [2]): 2000 nM
GI50 (HCC 2998): 2000 nM
GI50 (A549 [3]): 2000 nM
GI50 (PC-3 [4]): 2000 nM
inhibition of growth at 10 µM (SNB-19 [5]): < 50%
inhibition of growth at 10 µM (OVCAR-4): < 50%
inhibition of growth at 10 µM (RPMI-8226): < 50%
inhibition of growth at 10 µM (786-0 [6]): < 50%
inhibition of growth at 10 µM (SK-MEL-28): < 50%
inhibition of growth at 10 µM (BT-549 [7]): < 50%
GI50 (RXF 393): 2000 nM
GI50 (T47D): 2000 nM
inhibition of growth at 10 µM (OVCAR-8): < 50%
inhibition of growth at 10 µM (M14): < 50%
inhibition of growth at 10 µM (NCI-H522): < 50%
GI50 (SNB-19 [8]): 2000 nM
GI50 (NCI-H23): 2000 nM
inhibition of growth at 10 µM (CCRF-CEM): < 50%
GI50 (786-0 [9]): 2000 nM
inhibition of growth at 10 µM (OVCAR-3): < 50%
inhibition of growth at 10 µM (PC-3 [10]): < 50%
